Published values collected from several papers.
Lines come from different studies, so protocols differ.
Target: Tyrosine-protein kinase Tec (TEC, Homo sapiens, UniProt P42680)
Sequence (P42680 1-631, as in one of the studies): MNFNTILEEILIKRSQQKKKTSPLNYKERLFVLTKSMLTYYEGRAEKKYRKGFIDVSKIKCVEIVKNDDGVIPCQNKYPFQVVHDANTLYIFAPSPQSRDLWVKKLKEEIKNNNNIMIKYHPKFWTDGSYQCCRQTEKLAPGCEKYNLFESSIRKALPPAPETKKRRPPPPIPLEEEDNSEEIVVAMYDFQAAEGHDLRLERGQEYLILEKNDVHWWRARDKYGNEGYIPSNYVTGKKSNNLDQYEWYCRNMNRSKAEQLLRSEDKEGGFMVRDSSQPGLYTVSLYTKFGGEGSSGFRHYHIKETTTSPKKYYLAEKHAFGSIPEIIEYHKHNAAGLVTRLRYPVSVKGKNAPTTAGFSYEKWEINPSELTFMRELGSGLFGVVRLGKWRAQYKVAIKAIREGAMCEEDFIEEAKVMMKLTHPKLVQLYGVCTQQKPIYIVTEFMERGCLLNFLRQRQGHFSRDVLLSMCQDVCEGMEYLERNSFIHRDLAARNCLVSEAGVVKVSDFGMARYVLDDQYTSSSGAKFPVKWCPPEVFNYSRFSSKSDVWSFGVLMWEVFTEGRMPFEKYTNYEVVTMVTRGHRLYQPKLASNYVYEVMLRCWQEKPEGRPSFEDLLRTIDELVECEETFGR

| Structure (SMILES) | read-out | technique | concentration | remaining binding |
| --- | --- | --- | --- | --- |
| COc1cnc(Nc2cccc(S(N)(=O)=O)c2)nc1N1CCN(c2ccccc2)C(=O)C1 | binding | competition with immobilised ligand | 1 µM | 100% |
| C[C@@H]1CN(c2cc(-c3n[nH]c4ccc(OC5(C)CC5)cc34)ncn2)C[C@H](C)O1 | cell-free assay | competition with immobilised ligand | 0.1 µM | 74% |
| C=CC(=O)N1CCC(C(=O)NCC(=O)N2CCN(c3nc(-c4cnc(N)nc4C(F)F)nc(N4CCOCC4)n3)CC2)CC1 | binding | competition with immobilised ligand | 1 µM | 99% |
| CCCCN(CCCC)C(=O)CN1C[C@@H](c2cc(OC)c3c(c2)OCO3)[C@H](C(=O)O)[C@H]1CC(C)(C)CCC | cell-free assay | competition with immobilised ligand | 1 µM | 100% |
| O=C(Nc1c[nH]nc1C(=O)NC1CCNCC1)c1cc(F)cc(F)c1 | binding | competition with immobilised ligand | 1 µM | 100% |
| COc1ncc2cc3ccccc3nc2c1C#N | binding | competition with immobilised ligand | 5 µM | 100% |
| CCN1CCN(Cc2ccc(C(=O)Nc3ccc(C)c(Oc4ccc5c(c4)CC(=O)N5)c3)cc2C(F)(F)F)CC1 | binding | competition with immobilised ligand | 1 µM | 98% |
| O=C(NCCCN1CCOCC1)c1ccc(Nc2nccc(-c3cc4ccccc4s3)n2)cc1 | binding | competition with immobilised ligand | 1 µM | 100% |
| CN(C)c1nccc(-c2cnn3ncccc23)n1 | binding |  | 1 µM | 90% |
| c1cncc(-c2cccc(Nc3nccc(NC4CCCCC4)n3)c2)c1 | binding | competition with immobilised ligand | 10 µM | 94% |
| N[C@@H]1CCN(c2nccc(-c3cnn4ncccc34)n2)C1 | binding |  | 1 µM | 95% |
| O=C(c1ccc(Nc2nccc(-c3cc4ccccc4s3)n2)cc1)N1CCC(N2CCCC2)CC1 | binding | competition with immobilised ligand | 1 µM | 100% |
| O=C(Nc1cccnn1)N1CCC(=Cc2cccc(Oc3ccc(C(F)(F)F)cn3)c2)CC1 | cell-free assay | competition with immobilised ligand | 1 µM | 100% |
| C[C@@H]1CCN(c2nccc(-c3cnn4ncccc34)n2)C1 | binding |  | 1 µM | 90% |
| CSc1cccnc1N1CCN(Cc2nc3ccccc3[nH]2)CC1 | binding | competition with immobilised ligand | 1 µM | 90% |
| c1cnn2ncc(-c3ccnc(N4CCC45COC5)n3)c2c1 | binding |  | 1 µM | 99% |
| O=C(O)[C@H]1[C@H](Cn2nnc3ccccc3c2=O)CC[C@@H]1C(=O)c1ccc(OCCC2CCOCC2)cc1 | binding | competition with immobilised ligand | 1 µM | 100% |
| CN(C)c1ncc(F)c(-c2cnn3ncccc23)n1 | binding |  | 1 µM | 100% |
| O=c1nc(-c2ccccn2)sc2ccccc12 | binding | competition with immobilised ligand | 1 µM | 82% |
| CC1CCCN1c1nccc(-c2cnn3ncccc23)n1 (stereo not drawn) | binding |  | 1 µM | 100% |
| O=C(NCCCN1CCOCC1)c1ccc(Nc2ncc(Cl)c(-c3ccc(Cl)s3)n2)cc1 | binding | competition with immobilised ligand | 1 µM | 100% |
